# Results reported in ChEMBL document CHEMBL1125265, “FTIR spectral study of intramolecular hydrogen bonding in thromboxane A2 receptor antagonist S-145 and related compounds. 3. Conformation and activity of S-145 analogues” (J Med Chem, 1991).
# What was measured:
# Assay type in all cases: functional
# Oryctolagus cuniculus [1] = organism: Oryctolagus cuniculus; assay: In vitro inhibitory concentration measured against U-46,619 (1 uM) induced aggregation of washed platelets (WP) in rabbit; N-Negative
# Rattus norvegicus [2] = organism: Rattus norvegicus; assay: In vitro inhibitory concentration measured against collagen ([…]) induced aggregation of washed platelets (WP) in rat
# Outline: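 Rat washed platelets; aggregation triggered with collagen at 4 µg/mL; inhibitory concentration reported as IC50, following a procedure from earlier work.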
# Rattus norvegicus [3] = organism: Rattus norvegicus; assay: In vitro inhibitory concentration measured against U-46,619 (30 nM) induced contraction for rat aorta
# Oryctolagus cuniculus [4] = organism: Oryctolagus cuniculus; assay: In vitro inhibitory concentration measured against U-46,619 (1 uM) induced aggregation of washed platelets (WP) in rabbit
IC50 (Oryctolagus cuniculus [1]),IC50 (Rattus norvegicus [2]) [nM],IC50 (Rattus norvegicus [3]) [nM],IC50 (Oryctolagus cuniculus [4]) [nM],Structure (SMILES)
Negative,–,–,–,CCCCCCC(O)CCCCCCCCCCC(=O)O (configuration not stated)
Negative,> 14500,> 140000,–,O=C(O)CCCCCNS(=O)(=O)c1ccccc1
–,4350,4600,10000,O=C(O)CCCCCCCCCCNS(=O)(=O)c1ccccc1
–,410,1600,400,O=C(O)CCCCCCCCNS(=O)(=O)c1ccccc1
–,11600,55300,> 10000,O=C(O)CCCCCCNS(=O)(=O)c1ccccc1
Negative,> 14500,> 140000,–,O=C(O)CCCCNS(=O)(=O)c1ccccc1
–,2.9,1.4,6,O=C(O)CCC/C=C\C[C@@H]1C(NS(=O)(=O)c2ccccc2)C2CC[C@@H]1C2 (some centres not stated)
Negative,> 14500,> 140000,–,O=C(O)CCCNS(=O)(=O)c1ccccc1
–,3480,6400,> 10000,O=C(O)CCCCCCCCCCCNS(=O)(=O)c1ccccc1
–,41,–,48,O=C(O)CCC/C=C\CCCNS(=O)(=O)c1ccccc1
–,290,2800,700,O=C(O)CCCCCCCNS(=O)(=O)c1ccccc1
–,–,–,300,O=C(O)COc1ccc(CCNS(=O)(=O)c2ccccc2)cc1 [SULOTROBAN]

Structure (SMILES),IC50 (Oryctolagus cuniculus [1]),IC50 (Rattus norvegicus [2]) [nM],IC50 (Rattus norvegicus [3]) [nM],IC50 (Oryctolagus cuniculus [4]) [nM]
O=C(O)CCCCCCCCCCCO,Negative,–,–,–
